Laboratory results taken from publication PMC9924099 (Journal of medicinal chemistry, 2021).
pIC50: −log10 of the molar value. Where two headings read alike, the source gives them in different places.

Assays:
WT p53 in MCF-7 cells = WT p53 in MCF-7 cells (Homo sapiens, UniProt P04637); assay: Western blot of p53 expression; assay type: cell-based; details: MCF-7, 6 μM or 12 μM, 24 h
Summary of the method: (§1)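 Cells were treated 24 h with 6 μM or 12 μM test compound or DMSO and lysed in NP-40/Tris-Cl pH 8.0 buffer with protease inhibitors. Load on 4–12% SDS-PAGE was 20 μg for MDA-MB-231 and MDA-MB-468 or 50 μg for MCF-7. After PVDF transfer, blots were probed with p53 DO-1 antibody, reprobed for GAPDH as loading control and developed by ECL.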

[1] = target: p53^R280K in MDA-MB-231 cells (Homo sapiens, UniProt P04637, R280K); assay: Western blot of p53 expression; assay type: cell-based; details: MDA-MB-231, 6 μM or 12 μM, 24 h
Summary of the method: as §1

[2] = target: p53^R273H in MDA-MB-468 cells (Homo sapiens, UniProt P04637, R273H); assay: Western blot of p53 expression; assay type: cell-based; details: MDA-MB-468, 6 μM or 12 μM, 24 h
Summary of the method: as §1

[3] = test system: p53^R273H MDA-MB-468 cells; assay: Annexin V staining; assay type: cell-based, human; details: MDA-MB-468, 6 μM or 12 μM, 24 h
[4] = test system: p53^R280K MDA-MB-231 cells; assay: WST-1 cell proliferation assay; assay type: cell-based, human; details: for inhibition of cell proliferation (in words): MDA-MB-231, 24 h or 72 h; for pIC50: Homo sapiens, read-out: IC50, inhibition of cell proliferation
[5] = test system: p53^R280K MDA-MB-231 cells; assay: Annexin V staining; assay type: cell-based, human; details: MDA-MB-231, 6 μM or 12 μM, 24 h
WT p53 MCF-7 cells [6] = assay: Annexin V staining; assay type: cell-based, human; details: MCF-7, 24 h
Summary of the method: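 After 24 h exposure to test compound or DMSO, MCF-7 cells (RPMI 1640, 10% FBS, 1% penicillin/streptomycin, 1% L-glutamine) were scraped, PBS-washed and taken up in Annexin V binding buffer. They were stained with fluorochrome-conjugated Annexin V for 15 min at RT in the dark, then PI staining solution was added. Flow cytometry read-out; % Annexin V-positive cells expressed relative to DMSO.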

WT p53 MCF-7 cells [7] = assay: WST-1 cell proliferation assay; assay type: cell-based, human; details: MCF-7, 24 h or 72 h; compared to mutant p53 cells
Summary of the method: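 WST-1 assay. Test compound in DMSO was added to cells at 40,000 cells/ml, giving 1% DMSO final, and plated at 4,000 cells/well in duplicate; medium-only wells served as background. Incubation was 24 h or 72 h at 37 °C, then WST-1 for 2 h and OD450 read. Proliferation is expressed as % of DMSO control; triplicate experiments. MCF-7 grown in RPMI 1640, MDA-MB-436 in DMEM.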

Log P determination = assay type: physicochemical; details: octanol/sodium phosphate buffer (pH 7.4)
[8] = test system: p53^R273H MDA-MB-468 cells; assay: WST-1 cell proliferation assay; assay type: cell-based, human; details: MDA-MB-468, 24 h or 72 h

| SMILES | WT p53 expression (western blot) (WT p53 in MCF-7 cells) | mutant p53 expression (western blot) [1] | mutant p53 expression (western blot) [2] | inhibition of cell proliferation (in words) [4] | increase in Annexin V stained cells compared to DMSO (WT p53 MCF-7 cells [6]) | inhibition of cell proliferation / sensitivity (in words) (WT p53 MCF-7 cells [7]) | further results |
| --- | --- | --- | --- | --- | --- | --- | --- |
| S=C=NC12CC3CC(CC(C3)C1)C2 [Ad-ITC 1, 1-Isothiocyanatoadamantane] | did not decrease WT p53 expression | no depletion | no depletion | failed to show any significant inhibition of cell proliferation | did not display any significant increase |  | increase in Annexin V stained cells compared to DMSO [3]: did not induce significant increase in apoptosis; increase in Annexin V stained cells compared to DMSO [5]: did not induce significant increase in apoptosis |
| S=C=NC1C2CC3CC(C2)CC1C3 (stereo not shown) [Ad-ITC 2, 2-Isothiocyanatoadamantane] |  |  |  | failed to show any significant inhibition of cell proliferation |  |  |  |
| S=C=NCC12CC3CC(CC(C3)C1)C2 [Ad-ITC 3, 1-Isothiocyanatomethyladamantane] | did not decrease WT p53 expression | differential decrease in the expression of mutant p53 | differential decrease in the expression of mutant p53 | dose-dependent activity | did not display any significant increase | remarkably less sensitive | increase in Annexin V stained cells compared to DMSO [3]: 2.0-5.1 fold; pIC50 ([4]; MDA-MB-231, 24 h): 4.32 to 4.62; pIC50 ([4]; MDA-MB-231, 72 h): 4.32 to 4.62; increase in Annexin V stained cells compared to DMSO [5]: 2.0-5.1 fold |
| CC(N=C=S)C12CC3CC(CC(C3)C1)C2 (stereo not shown) [Ad-ITC 4, 1-Isothiocyanato-1-(adamantan-1-yl)ethane] |  |  |  | did not show any significant inhibition |  |  |  |
| S=C=NCCC12CC3CC(CC(C3)C1)C2 [Ad-ITC 5, 1-Isothiocyanato-2-(adamantan-1-yl)ethane] | did not decrease WT p53 expression | differential decrease in the expression of mutant p53 | differential decrease in the expression of mutant p53 |  | did not display any significant increase | did not inhibit MCF-7 cell proliferation | logP at 18 h (Log P determination): 4.76; pIC50 ([4]; MDA-MB-231, 24 h): 4.32 to 4.62; pIC50 ([4]; MDA-MB-231, 72 h): 4.62 to 4.92 |
| S=C=Nc1ccc(C23CC4CC(CC(C4)C2)C3)cc1 [Ad-ITC 7, 1-(4-Isothiocyanatophenyl)adamantane] |  |  |  | significantly less potent than Ad-ITCs 3, 5, and 6 |  |  |  |
| S=C=NCCOC12CC3CC(CC(C3)C1)C2 [Ad-ITC 8, 1-(2-Isothiocyanatoethoxy)adamantane] |  |  |  | not active in vitro |  |  | logP at 18 h (Log P determination): 4.42 |
| CC(C)(COC12CC3CC(CC(C3)C1)C2)N=C=S [Ad-ITC 9, 1-(2-Isothiocyanato-2-methylpropoxy)adamantane] |  |  |  | not active in vitro |  |  |  |
| CCCC(CN=C=S)C1C2CC3CC(C2)CC1C3 (stereo not shown) [Ad-ITC 10, 2-(1-Isothiocyanatopentan-2-yl)adamantane] |  |  |  | did not show any significant inhibition |  |  |  |
| CC12CC3CC(C)(C1)CC(N=C=S)(C3)C2 [Ad-ITC 11, 1-Isothiocyanato-3,5-dimethyladamantane] |  |  |  | failed to show any significant inhibition of cell proliferation |  |  |  |
| O=C(CC12CC3CC(CC(C3)C1)C2)N=C=S [Ad-ITC 12, 2-(Adamantan-1-yl)acetyl isothiocyanate] |  |  |  | failed to inhibit the cell proliferation |  |  |  |
| O=C1CNC(=S)N1CCC12CC3CC(CC(C3)C1)C2 [Ad-compound 13, 3-(2-(Adamantan-1-yl)ethyl)-2-thioxoimidazolidin-4-one] | did not decrease WT p53 expression | failed to affect mutant p53 expression | failed to affect mutant p53 expression | did not inhibit the proliferation | did not display any significant increase | did not inhibit MCF-7 cell proliferation | increase in Annexin V stained cells compared to DMSO [3]: did not induce significant increase in apoptosis; increase in Annexin V stained cells compared to DMSO [5]: did not induce significant increase in apoptosis; inhibition of cell proliferation (in words) [8]: did not inhibit MDA-MB-468 cells proliferation |
| C1C2CC3CC1CC(C2)C3 [adamantane, Adamantane, reference compound] |  |  |  | did not inhibit MDA-MB-231 cells proliferation |  | did not inhibit MCF-7 cell proliferation | inhibition of cell proliferation (in words) [8]: did not inhibit MDA-MB-468 cells proliferation |
